# From article PMC4415995 (Advances in Therapy, 2015)
# Read-outs that look alike come from different tables or passages of the source. Marks after values point to notes of the source that are not given here.
# What was measured:
# [1] = tested on: Japanese patients with T2DM; assay: Serum insulin concentrations, 7-day once-daily dosing; assay type: in vivo, human
# [2] = tested on: Japanese patients with T2DM; assay: Urine volume, water intake and body weight, 7-day once-daily dosing; assay type: in vivo, human
# [3] = tested on: Japanese patients with T2DM; conditions: cited from earlier work
# SGLT1 = conditions: SGLT2 vs SGLT1; cited from earlier work
# [4] = tested on: Japanese patients with T2DM; assay: Adverse events, 7-day once-daily dosing; assay type: in vivo, human; conditions: for ALT increased / Blood urine present / Constipation / Dermatitis contact / Diarrhea / Headache / Pruritus / γ-GTP increased: N = 8
# Summary of the method: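 Randomized, single-blind, placebo-controlled, parallel-group study in Japanese T2DM outpatients (HbA1c 6.9–10.5%, FPG ≥126 mg/dL, stable diet 4 weeks, age 20–74 y). Test compound 0.5, 1, 2.5 or 5 mg or placebo was given orally once daily for 7 days before breakfast. Safety set was all dosed patients. AEs were coded in MedDRA 12.1 and graded mild/moderate/severe, with drug relation judged by the investigator. Labs, vital signs, body weight and ECG were also recorded.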
compound,measurement,setting,value
"CCOc1ccc(Cc2cc([C@@H]3S[C@H](CO)[C@@H](O)[C@H](O)[C@H]3O)c(OC)cc2C)cc1 [Luseogliflozin, (1S)-1,5-anhydro-1-[5-(4-ethoxybenzyl)-2-methoxy-4-methylphenyl]-1-thio-D-glucitol]",Serum insulin AUC0–4h (after breakfast),"[1]; 0.5 mg OD, Day 1",95.0 ± 33.9 μIU h/mL
same,Serum insulin AUC0–4h (after breakfast) LS mean difference vs placebo (95% CI),"[1]; 0.5 mg OD, Day 1","−13.8 (−43.1, 15.6) μIU h/mL"
same,Serum insulin AUC0–4h (after breakfast),"[1]; 0.5 mg OD, Day 7",81.4 ± 39.4 μIU h/mL
same,Serum insulin AUC0–4h (after breakfast) LS mean difference vs placebo (95% CI),"[1]; 0.5 mg OD, Day 7","−32.3 (−62.8, −1.82)* μIU h/mL"
same,Serum insulin AUC0–4h (after breakfast),"[1]; 1 mg OD, Day 1",161 ± 67.9 μIU h/mL
same,Serum insulin AUC0–4h (after breakfast) LS mean difference vs placebo (95% CI),"[1]; 1 mg OD, Day 1","−12.1 (−39.4, 15.3) μIU h/mL"
same,Serum insulin AUC0–4h (after breakfast),"[1]; 1 mg OD, Day 7",125 ± 43.4 μIU h/mL
same,Serum insulin AUC0–4h (after breakfast) LS mean difference vs placebo (95% CI),"[1]; 1 mg OD, Day 7","−36.1 (−64.5, −7.72)* μIU h/mL"
same,Serum insulin AUC0–4h (after breakfast),"[1]; 2.5 mg OD, Day 1",101 ± 56.1 μIU h/mL
same,Serum insulin AUC0–4h (after breakfast) LS mean difference vs placebo (95% CI),"[1]; 2.5 mg OD, Day 1","−32.7 (−60.4, −4.93)* μIU h/mL"
same,Serum insulin AUC0–4h (after breakfast),"[1]; 2.5 mg OD, Day 7",75.1 ± 29.4 μIU h/mL
same,Serum insulin AUC0–4h (after breakfast) LS mean difference vs placebo (95% CI),"[1]; 2.5 mg OD, Day 7","−56.7 (−85.4, −27.9)* μIU h/mL"
same,Serum insulin AUC0–4h (after breakfast),"[1]; 5 mg OD, Day 1",190 ± 118 μIU h/mL
same,Serum insulin AUC0–4h (after breakfast) LS mean difference vs placebo (95% CI),"[1]; 5 mg OD, Day 1","−17.0 (−44.8, 10.8) μIU h/mL"
same,Serum insulin AUC0–4h (after breakfast),"[1]; 5 mg OD, Day 7",157 ± 82.5 μIU h/mL
same,Serum insulin AUC0–4h (after breakfast) LS mean difference vs placebo (95% CI),"[1]; 5 mg OD, Day 7","−28.6 (−57.5, 0.198) μIU h/mL"
same,Body weight (24 h after dose),"[2]; 0.5 mg OD, Day 1",67.49 ± 14.32 kg
same,Body weight (24 h after dose) LS mean difference vs placebo (95% CI),"[2]; 0.5 mg OD, Day 1","−0.19 (−0.58, 0.20) kg"
same,Urine volume,"[2]; 0.5 mg OD, Day 1",3148.1 ± 718.5 mL/day
same,Urine volume LS mean difference vs placebo (95% CI),"[2]; 0.5 mg OD, Day 1","456.1 (−212.4, 1124.7) mL/day"
same,Water intake,"[2]; 0.5 mg OD, Day 1",2694.4 ± 936.4 mL/day
same,Water intake LS mean difference vs placebo (95% CI),"[2]; 0.5 mg OD, Day 1","131.8 (−455.8, 719.3) mL/day"
same,Body weight (24 h after dose),"[2]; 0.5 mg OD, Day 7",66.76 ± 14.29 kg
same,Body weight (24 h after dose) LS mean difference vs placebo (95% CI),"[2]; 0.5 mg OD, Day 7","−0.45 (−1.14, 0.24) kg"
same,Urine volume,"[2]; 0.5 mg OD, Day 7",3053.3 ± 1067.7 mL/day
same,Urine volume LS mean difference vs placebo (95% CI),"[2]; 0.5 mg OD, Day 7","303.5 (−208.4, 815.3) mL/day"
same,Water intake,"[2]; 0.5 mg OD, Day 7",2686.4 ± 929.1 mL/day
same,Water intake LS mean difference vs placebo (95% CI),"[2]; 0.5 mg OD, Day 7","175.8 (−407.1, 758.7) mL/day"
same,Body weight (24 h after dose),"[2]; 1 mg OD, Day 1",71.71 ± 18.26 kg
same,Body weight (24 h after dose) LS mean difference vs placebo (95% CI),"[2]; 1 mg OD, Day 1","−0.31 (−0.68, 0.07) kg"
same,Urine volume,"[2]; 1 mg OD, Day 1",3284.5 ± 653.4 mL/day
same,Urine volume LS mean difference vs placebo (95% CI),"[2]; 1 mg OD, Day 1","723.8 (76.7, 1370.9)* mL/day"
same,Water intake,"[2]; 1 mg OD, Day 1",3023.8 ± 883.4 mL/day
same,Water intake LS mean difference vs placebo (95% CI),"[2]; 1 mg OD, Day 1","513.6 (−54.5, 1081.7) mL/day"
same,Body weight (24 h after dose),"[2]; 1 mg OD, Day 7",71.01 ± 18.10 kg
same,Body weight (24 h after dose) LS mean difference vs placebo (95% CI),"[2]; 1 mg OD, Day 7","−0.51 (−1.17, 0.14) kg"
same,Urine volume,"[2]; 1 mg OD, Day 7",2421.0 ± 795.6 mL/day
same,Urine volume LS mean difference vs placebo (95% CI),"[2]; 1 mg OD, Day 7","−174.9 (−670.3, 320.5) mL/day"
same,Water intake,"[2]; 1 mg OD, Day 7",2400.4 ± 583.5 mL/day
same,Water intake LS mean difference vs placebo (95% CI),"[2]; 1 mg OD, Day 7","−64.4 (−628, 499.2) mL/day"
same,Body weight (24 h after dose),"[2]; 2.5 mg OD, Day 1",67.43 ± 7.73 kg
same,Body weight (24 h after dose) LS mean difference vs placebo (95% CI),"[2]; 2.5 mg OD, Day 1","−0.53 (−0.91, −0.15)* kg"
same,Urine volume,"[2]; 2.5 mg OD, Day 1",3511.4 ± 522.9 mL/day
same,Urine volume LS mean difference vs placebo (95% CI),"[2]; 2.5 mg OD, Day 1","643.8 (−3.8, 1291.3) mL/day"
same,Water intake,"[2]; 2.5 mg OD, Day 1",2964.0 ± 940.1 mL/day
same,Water intake LS mean difference vs placebo (95% CI),"[2]; 2.5 mg OD, Day 1","−161.3 (−733.9, 411.4) mL/day"
same,Body weight (24 h after dose),"[2]; 2.5 mg OD, Day 7",66.70 ± 7.84 kg
same,Body weight (24 h after dose) LS mean difference vs placebo (95% CI),"[2]; 2.5 mg OD, Day 7","−0.79 (−1.46, −0.12)* kg"
same,Urine volume,"[2]; 2.5 mg OD, Day 7",3048.5 ± 868.2 mL/day
same,Urine volume LS mean difference vs placebo (95% CI),"[2]; 2.5 mg OD, Day 7","92.9 (−402.9, 588.6) mL/day"
same,Water intake,"[2]; 2.5 mg OD, Day 7",3049.1 ± 856.6 mL/day
same,Water intake LS mean difference vs placebo (95% CI),"[2]; 2.5 mg OD, Day 7","46.5 (−521.6, 614.6) mL/day"
same,Body weight (24 h after dose),"[2]; 5 mg OD, Day 1",70.96 ± 9.34 kg
same,Body weight (24 h after dose) LS mean difference vs placebo (95% CI),"[2]; 5 mg OD, Day 1","−0.74 (−1.11, −0.36)* kg"
same,Urine volume,"[2]; 5 mg OD, Day 1",3939.8 ± 1386.0 mL/day
same,Urine volume LS mean difference vs placebo (95% CI),"[2]; 5 mg OD, Day 1","888.4 (235, 1541.8)* mL/day"
same,Water intake,"[2]; 5 mg OD, Day 1",3256.8 ± 1581.7 mL/day
same,Water intake LS mean difference vs placebo (95% CI),"[2]; 5 mg OD, Day 1","17.3 (−558.5, 593.1) mL/day"
same,Body weight (24 h after dose),"[2]; 5 mg OD, Day 7",70.24 ± 9.09 kg
same,Body weight (24 h after dose) LS mean difference vs placebo (95% CI),"[2]; 5 mg OD, Day 7","−0.97 (−1.62, −0.31)* kg"
same,Urine volume,"[2]; 5 mg OD, Day 7",3471.4 ± 1204.5 mL/day
same,Urine volume LS mean difference vs placebo (95% CI),"[2]; 5 mg OD, Day 7","300.4 (−199.9, 800.6) mL/day"
same,Water intake,"[2]; 5 mg OD, Day 7",3141.0 ± 1387.3 mL/day
same,Water intake LS mean difference vs placebo (95% CI),"[2]; 5 mg OD, Day 7","38.5 (−532.7, 609.8) mL/day"
same,incidence of hypoglycemia,"[3]; 0.5 mg, Phase II, 1/60",1.7%
same,incidence of AEs related to genital infection,"[3]; 2.5 mg, Phase III, 1/79",1.3%
same,incidence of hypoglycemia,"[3]; 2.5 mg, Phase III, 1/79",1.3%
same,incidence of pollakiuria,"[3]; 2.5 mg, Phase III, 2/79",2.5%
same,incidence of AEs related to renal function,"[3]; 2.5 mg, Phase III, 6/79",7.6%
same,body weight change,"[3]; 2.5 mg, over 24 weeks of treatment",-2.70 kg
same,incidence of hypoglycemia,"[3]; 5 mg, Phase II, 1/54",1.9%
same,episodes of volume depletion,[3]; Phase III study,no episodes
same,IC50 for SGLT2 lower than IC50 for SGLT1 (selectivity),SGLT1,1765 fold
same,ALT increased,[4]; 0.5 mg OD for 7 days,0 number of subjects
same,Blood urine present,[4]; 0.5 mg OD for 7 days,0 number of subjects
same,Constipation,[4]; 0.5 mg OD for 7 days,1 number of subjects
same,Dermatitis contact,[4]; 0.5 mg OD for 7 days,0 number of subjects
same,Diarrhea,[4]; 0.5 mg OD for 7 days,1 number of subjects
same,Headache,[4]; 0.5 mg OD for 7 days,1 number of subjects
same,Pruritus,[4]; 0.5 mg OD for 7 days,1 number of subjects
same,γ-GTP increased,[4]; 0.5 mg OD for 7 days,0 number of subjects
same,ALT increased,[4]; 1 mg OD for 7 days,0 number of subjects
same,Blood urine present,[4]; 1 mg OD for 7 days,0 number of subjects
same,Constipation,[4]; 1 mg OD for 7 days,0 number of subjects
same,Dermatitis contact,[4]; 1 mg OD for 7 days,1 number of subjects
same,Diarrhea,[4]; 1 mg OD for 7 days,0 number of subjects
same,Headache,[4]; 1 mg OD for 7 days,0 number of subjects
same,Pruritus,[4]; 1 mg OD for 7 days,0 number of subjects
same,γ-GTP increased,[4]; 1 mg OD for 7 days,0 number of subjects
same,ALT increased,[4]; 2.5 mg OD for 7 days,1 number of subjects
same,Blood urine present,[4]; 2.5 mg OD for 7 days,0 number of subjects
same,Constipation,[4]; 2.5 mg OD for 7 days,0 number of subjects
same,Dermatitis contact,[4]; 2.5 mg OD for 7 days,0 number of subjects
same,Diarrhea,[4]; 2.5 mg OD for 7 days,0 number of subjects
same,Headache,[4]; 2.5 mg OD for 7 days,0 number of subjects
same,Pruritus,[4]; 2.5 mg OD for 7 days,0 number of subjects
same,γ-GTP increased,[4]; 2.5 mg OD for 7 days,1 number of subjects
same,ALT increased,[4]; 5 mg OD for 7 days,0 number of subjects
same,Blood urine present,[4]; 5 mg OD for 7 days,1 number of subjects
same,Constipation,[4]; 5 mg OD for 7 days,0 number of subjects
same,Dermatitis contact,[4]; 5 mg OD for 7 days,0 number of subjects
same,Diarrhea,[4]; 5 mg OD for 7 days,0 number of subjects
same,Headache,[4]; 5 mg OD for 7 days,1 number of subjects
same,Pruritus,[4]; 5 mg OD for 7 days,0 number of subjects
same,γ-GTP increased,[4]; 5 mg OD for 7 days,0 number of subjects
same,episodes of hypoglycemia,[4]; 0.5-5 mg OD for 7 days,no episodes
same,serious AEs or AEs leading to discontinuation,[4]; 0.5-5 mg OD for 7 days,no serious AEs
same,severity of adverse events,[4]; 0.5-5 mg OD for 7 days,mild
same,urinary tract/genital infection,[4]; 0.5-5 mg OD for 7 days,no episodes
